The source made the active and inactive calls. The calls are words filed in the database; no cut-off is given here.
Tests used:
[1] = target: T1, NAD-dependent protein deacetylase sirtuin-1 (Homo sapiens) (UniProt Q96EB6); test: Inhibition of SIRT1 in human HCT116 cells assessed as increase in acetylated p53 at 1 to 10 uM after 8 hrs by Western blot analysis; assay type: cell-based; conditions: HCT-116
T1 sequence (whole entry): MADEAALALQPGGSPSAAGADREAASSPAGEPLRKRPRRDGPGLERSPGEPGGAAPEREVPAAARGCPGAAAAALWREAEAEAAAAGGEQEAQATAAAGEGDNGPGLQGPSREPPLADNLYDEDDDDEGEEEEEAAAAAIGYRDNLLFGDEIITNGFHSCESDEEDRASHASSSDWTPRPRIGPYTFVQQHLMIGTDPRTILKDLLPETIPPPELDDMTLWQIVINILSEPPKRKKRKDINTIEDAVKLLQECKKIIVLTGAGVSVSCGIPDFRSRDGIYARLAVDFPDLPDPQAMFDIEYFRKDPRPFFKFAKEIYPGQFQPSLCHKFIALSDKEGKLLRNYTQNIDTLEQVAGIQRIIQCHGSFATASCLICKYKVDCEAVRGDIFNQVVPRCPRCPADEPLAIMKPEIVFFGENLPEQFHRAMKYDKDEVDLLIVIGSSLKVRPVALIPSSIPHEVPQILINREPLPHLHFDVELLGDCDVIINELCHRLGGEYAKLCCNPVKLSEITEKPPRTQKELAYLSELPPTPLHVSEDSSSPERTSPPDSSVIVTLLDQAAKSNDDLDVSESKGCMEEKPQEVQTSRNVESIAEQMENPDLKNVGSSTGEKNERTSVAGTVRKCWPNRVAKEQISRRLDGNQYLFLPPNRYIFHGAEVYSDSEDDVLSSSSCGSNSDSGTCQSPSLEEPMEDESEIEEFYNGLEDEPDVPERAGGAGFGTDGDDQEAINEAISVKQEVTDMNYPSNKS
Procedure, shortened: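 HCT116 cells grown in McCoy's 5A with 10% FBS. 5×10⁵ cells exposed 8 h to compound at 1 or 10 μM, alongside 20 μM etoposide. SDS lysates equalized by Bradford assay and run on 15% SDS-PAGE, then blotted onto nitrocellulose. Blots probed overnight at 4 °C for acetyl-p53, p53, acetyl-α-tubulin and α-tubulin, and detected by ECL. Signal given as acetylated/total protein ratio.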

[2] = target: T2, Histone deacetylase 11 (Homo sapiens, UniProt Q96DB2); test: Inhibition of HDAC11
T2 sequence (Q96DB2 whole entry): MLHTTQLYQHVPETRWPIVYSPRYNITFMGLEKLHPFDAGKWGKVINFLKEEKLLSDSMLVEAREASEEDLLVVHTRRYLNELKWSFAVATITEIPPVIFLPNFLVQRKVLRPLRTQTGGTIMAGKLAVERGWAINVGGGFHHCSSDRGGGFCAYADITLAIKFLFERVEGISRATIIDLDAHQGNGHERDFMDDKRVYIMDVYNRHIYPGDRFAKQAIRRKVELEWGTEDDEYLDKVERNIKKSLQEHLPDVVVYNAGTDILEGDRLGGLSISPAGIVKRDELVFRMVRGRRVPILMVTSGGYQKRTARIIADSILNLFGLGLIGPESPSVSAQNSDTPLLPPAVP

[3] = target: T3, Polyamine deacetylase HDAC10 (Homo sapiens, UniProt Q969S8); test: Inhibition of HDAC10
T3 sequence (Q969S8 whole entry): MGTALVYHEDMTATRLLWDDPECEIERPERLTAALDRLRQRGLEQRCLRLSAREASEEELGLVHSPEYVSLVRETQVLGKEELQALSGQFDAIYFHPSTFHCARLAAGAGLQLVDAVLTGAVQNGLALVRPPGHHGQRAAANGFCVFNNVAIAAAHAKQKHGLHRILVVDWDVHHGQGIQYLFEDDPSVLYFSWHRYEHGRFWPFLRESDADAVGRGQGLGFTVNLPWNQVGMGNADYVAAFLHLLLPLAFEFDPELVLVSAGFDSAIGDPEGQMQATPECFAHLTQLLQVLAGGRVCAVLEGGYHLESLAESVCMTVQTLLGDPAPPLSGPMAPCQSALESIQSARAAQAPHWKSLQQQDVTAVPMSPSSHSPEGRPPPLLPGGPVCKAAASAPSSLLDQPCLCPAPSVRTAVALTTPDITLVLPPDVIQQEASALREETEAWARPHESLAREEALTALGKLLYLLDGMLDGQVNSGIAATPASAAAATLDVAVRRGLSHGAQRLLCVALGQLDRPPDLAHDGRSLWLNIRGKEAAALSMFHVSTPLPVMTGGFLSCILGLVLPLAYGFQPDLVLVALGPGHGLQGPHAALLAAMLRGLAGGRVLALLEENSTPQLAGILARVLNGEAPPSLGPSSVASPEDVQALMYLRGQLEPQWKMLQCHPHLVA

inhibition [1]: inactive
IC50 [2]: > 30 µM
IC50 [3]: > 30 µM
Structure (SMILES): NC(=O)c1ccccc1Nc1cccc(OCCc2ccccc2)c1

— ChEMBL document CHEMBL2150931, “Design, synthesis, and biological activity of a novel series of human sirtuin-2-selective inhibitors” (J Med Chem, 2012)
